Measurements pooled from the literature.
Compare with care: the assays were run in different laboratories.
Target: Maternal embryonic leucine zipper kinase (MELK, Homo sapiens, UniProt Q14680)

| Compound | read-out | mode | method | tested at | measurement | value |
| --- | --- | --- | --- | --- | --- | --- |
| Cn1cncc1[C@@](O)(COc1ccc(C#N)cc1-c1ccc(OC(F)(F)F)cc1)c1ccc(C#N)cc1 | cell-free assay |  | competition with immobilised ligand | 1 µM | remaining binding | 79% |
| COc1cc(Nc2ncc(F)c(Nc3ccc4c(n3)NC(=O)C(C)(C)O4)n2)cc(OC)c1OC | binding |  | competition with immobilised ligand | 10 µM | inhibition | 71% |
| Cn1cc(-c2cc(F)cc(N3CCn4c(cc5c4CCCC5)C3=O)c2CO)cc(Nc2ccc(N3CCN(C4COC4)CC3)cn2)c1=O | enzyme activity | inhibitor |  | 0.1 µM | inhibition | 16% |
| CC(C)(C)c1cc(C=C(C#N)C#N)cc(Br)c1O | enzyme activity | inhibitor |  | 0.5 µM | remaining activity | 91.6% |
| Cn1cc(-c2cccc(N3CCc4c(sc5c4CC(C)(C)C5)C3=O)c2CO)cc(Nc2ccncn2)c1=O | enzyme activity | inhibitor |  | 1 µM | inhibition | 5% |
| O=c1[nH]c2ccccc2n1C1CCN(Cc2ccc(-c3[nH]c4cc5ncnc5cc4nc3-c3ccccc3)cc2)CC1 | cell-free assay |  |  | 0.5 µM | remaining signal | 110% |
| COc1ncccc1-c1cnn2ccc(N3CCN(C(=O)OC(C)C)CC3)nc12 | binding |  | competition with immobilised ligand | 1 µM | remaining binding | 97% |
| Cc1nn(C)cc1-c1nc2c(N3CCN(Cc4ccc(Cl)cc4)CC3)c(Cl)cnc2[nH]1 | binding |  | competition with immobilised ligand | 1 µM | remaining binding | 100% |
| N#CC1(c2ccccn2)CCN(Cc2cc(C(=O)O)c(=O)n3ccccc23)CC1 | cell-free assay |  | competition with immobilised ligand | 1 µM | remaining binding | 55% |
